Reference: article PMC5487498 (World Journal of Gastroenterology, 2017)

Experiments:
Assay in all cases: MTS cell proliferation/viability assay
CaCo-2 = format: cell-based, human; conditions: read-out: IC50 CaCo-2, 72 h incubation
Procedure, shortened: (§1)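 Cells were seeded at 10 × 10^3 cells/well and exposed 24 h later to test compound at 100, 50, 10, 5, 1 and 0.1 μmol/L for 72 h. MTS was then added for 2 h and absorbance read at 490 nm, with untreated control taken as 100%. HCT116 was grown in RPMI 1640; Caco-2 and murine 3T3 fibroblasts in high-glucose DMEM with pyruvate, 10% FBS and penicillin/streptomycin, at 37 °C and 5% CO2.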

HCT116 = format: cell-based, human; conditions: read-out: IC50 HCT116, 72 h incubation
Procedure, shortened: as §1

3T3 = format: cell-based, murine; conditions: read-out: IC50 3T3, 72 h incubation, non-cancer fibroblasts
Procedure, shortened: as §1

## CC(C)(C)OC(=O)N1c2ccccc2C2(CN=C(Nc3ccc(Cl)cc3)S2)C1N1CCCCC1 (racemic) [Compound K-467, trans-(±)-1-(terc-buthoxycarbonyl)-2-(1-piperidyl)-2’-(4-chlorophenylamino)spiro{indoline-3,5’-[4’,5’]dihydrothiazol}]
CaCo-2
  IC50: > 100 µM
HCT116
  IC50: > 100 µM
3T3
  IC50: > 100 µM

## CON1C(=O)C2(CN=C(Nc3ccc(C)cc3)S2)c2ccccc21 (racemic) [Compound K-466, (±)-1-methoxy-2’-(4-methylphenylamino)spiro{indoline-3,5’-[4’,5’]-dihydrothiazol}-2-one]
CaCo-2
  IC50: > 100 µM
HCT116
  IC50: > 100 µM
3T3
  IC50: > 100 µM

## CON1C(=O)C2(CN=C(Nc3ccc(Br)cc3)S2)c2ccccc21 (racemic) [Compound K-463, (±)-1-methoxy-2’-(4-bromophenylamino)spiro{indoline-3,5’-[4’,5’]-dihydrothiazol}-2-one]
CaCo-2
  IC50: 74.18 ± 0.001 µM
HCT116
  IC50: 33 ± 2.67 µM
3T3
  IC50: 61.1 ± 2.25 µM

## CSC(=O)NCc1c[nH]c2ccc(F)cc12 [Compound K-455, 5-fluorobrassitin]
CaCo-2
  IC50: > 100 µM
HCT116
  IC50: > 100 µM
3T3
  IC50: > 100 µM

## CON1C(=O)C2(CN=C(Nc3ccc(C(F)(F)F)cc3)S2)c2ccccc21 (racemic) [Compound K-465, (±)-1-methoxy-2’-(4-trifluoromethylphenylamino)spiro{indoline-3,5’-[4’,5’]-dihydrothiazol}-2-one]
CaCo-2
  IC50: 35.7 ± 6.49 µM
HCT116
  IC50: 33.7 ± 2.78 µM
3T3
  IC50: 34.9 ± 2.01 µM

## CC(C)(C)OC(=O)N1c2ccccc2C2(CN=C(Nc3ccc(C(F)(F)F)cc3)S2)C1N1CCCCC1 (racemic) [Compound K-471, trans-(±)-1-(terc-buthoxycarbonyl)-2-(1-piperidyl)-2’-(4-trifluoromethylphenylamino)spiro{indoline-3,5’-[4’,5’]dihydrothiazol}]
CaCo-2
  IC50: > 100 µM
HCT116
  IC50: > 100 µM
3T3
  IC50: > 100 µM

## COC1N(OC)c2ccccc2C12CN=C(Nc1ccc(C(F)(F)F)cc1)S2 (racemic) [Compound K-452, (±)-cis-1,2-dimethoxy-2’-(4-trifluoromethylphenylamino)spiro{indoline-3,5’[4’,5’]dihydrothiazol}]
CaCo-2
  IC50: > 100 µM
HCT116
  IC50: > 100 µM
3T3
  IC50: > 100 µM

## COC1N(OC)c2ccc(F)cc2C12CN=C(SC)S2 (racemic) [Compound K-462, (±)-cis-5-fluoro-1-methoxyspirobrassinolmethylether]
CaCo-2
  IC50: > 100 µM
HCT116
  IC50: > 100 µM
3T3
  IC50: > 100 µM

## COn1cc(CNC(=O)SC)c2cc(F)ccc21 [Compound K-459, 5-fluoro-1-methoxybrassitin]
CaCo-2
  IC50: > 100 µM
HCT116
  IC50: > 100 µM
3T3
  IC50: > 100 µM
